Here are results for nine molecules from ChEMBL document CHEMBL4038350 (J Med Chem, 2017).

Holding throughout (format): functional, cell-based
Experiment [1] has as its target T1, Melanocortin receptor 3 (Mus musculus, UniProt P33033). The experiment can be described thus: Antagonist activity at mouse melanocortin receptor 3 expressed in HEK293 cells assessed as inhibition of NDP-MSH-induced cAMP accumulation after 2 hrs by AlphaScreen assay. To be noted: read-out: pA2 (converted). On the technique in general: Cyclic AMP is a second messenger, typically raised through Gs and lowered through Gi signalling.

Experiment [2] concerns the target T2, Melanocortin receptor 4 (Mus musculus, UniProt P56450). Briefly: Antagonist activity at mouse melanocortin receptor 4 expressed in HEK293 cells assessed as inhibition of NDP-MSH-induced cAMP accumulation after 2 hrs by AlphaScreen assay. To be noted: read-out: pA2 (converted).
For experiment [3], the target named is Melanocyte-stimulating hormone receptor (Mus musculus) (UniProt Q01727). Briefly: Agonist activity at mouse melanocortin receptor 1 expressed in HEK293 cells assessed as increase in cAMP accumulation at 100 uM after 2 hrs by AlphaScreen assay relative to control. The method in brief: (§1)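 Cyclic peptides were dissolved in DMSO. Receptor-expressing HEK293 cells in IBMX-containing stimulation buffer (pH 7.4) were stimulated for 2 h at room temperature. cAMP was then detected by competitive AlphaScreen after a 2 h lysis/bead step. […] Values come from at least three independent experiments.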

Experiment [4] has as its target Melanocortin receptor 3 (Mus musculus) (UniProt P33033). The experiment can be described thus: Agonist activity at mouse melanocortin receptor 3 expressed in HEK293 cells assessed as increase in cAMP accumulation at 100 uM after 2 hrs by AlphaScreen assay relative to control. The method in brief:
as §1

In experiment [5] the target is Melanocortin receptor 4 (Mus musculus) (UniProt P56450). Briefly: Agonist activity at mouse melanocortin receptor 4 expressed in HEK293 cells assessed as increase in cAMP accumulation at 100 uM after 2 hrs by AlphaScreen assay. The method in brief: as §1
The target in experiment [6] is Melanocortin receptor 5 (Mus musculus) (UniProt P41149). Briefly: Inverse agonist activity at mouse melanocortin receptor 5 expressed in HEK293 cells assessed as decrease in cAMP accumulation at 150 nM after 2 hrs by AlphaScreen assay relative to control. Also on record: scale not given: the % may be the effect or the level left. The method in brief:
(§2)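 In mouse MC5R-HEK293 cells, cAMP was measured by AlphaScreen after 2 h peptide exposure (10−4 to 10−13 M) at room temperature. Each replicate was normalized to its signal at 10−10 M. For sigmoidal curves, percent inverse agonism was the change from basal to the high-concentration plateau. Apparent potency was taken as the curve inflection point. Three independent experiments were run.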

In experiment [7] the target is Melanocyte-stimulating hormone receptor (Mus musculus, UniProt Q01727). Briefly: Agonist activity at mouse melanocortin receptor 1 expressed in HEK293 cells assessed as increase in cAMP accumulation after 2 hrs by AlphaScreen assay. In a few lines:
(§3)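 Donor beads and biotin-cAMP in lysis buffer followed for 2 h. The AlphaScreen signal was read. EC50 came from nonlinear least-squares fits, duplicates, at least three independent experiments.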

Experiment [8] concerns the target T1, Melanocortin receptor 3. Briefly: Agonist activity at mouse melanocortin receptor 3 expressed in HEK293 cells assessed as increase in cAMP accumulation after 2 hrs by AlphaScreen assay.
For experiment [9], the target named is T2, Melanocortin receptor 4. The experiment can be described thus: Agonist activity at mouse melanocortin receptor 4 expressed in HEK293 cells assessed as increase in cAMP accumulation after 2 hrs by AlphaScreen assay.
In experiment [10] the target is Melanocortin receptor 5 (Mus musculus) (UniProt P41149). The experiment can be described thus: Inverse agonist activity at mouse melanocortin receptor 5 expressed in HEK293 cells assessed as decrease in cAMP accumulation at 50 nM after 2 hrs by AlphaScreen assay relative to control. Also on record: scale not given: the % may be the effect or the level left. The method in brief:
as §2

For experiment [11] the target is unchanged. The experiment can be described thus: Inverse agonist activity at mouse melanocortin receptor 5 expressed in HEK293 cells assessed as decrease in cAMP accumulation at 130 nM after 2 hrs by AlphaScreen assay relative to control. Also on record: scale not given: the % may be the effect or the level left. In a few lines:
as §2

Experiment [12] shares this target. The experiment can be described thus: Inverse agonist activity at mouse melanocortin receptor 5 expressed in HEK293 cells assessed as decrease in cAMP accumulation at 160 nM after 2 hrs by AlphaScreen assay relative to control. Also on record: scale not given: the % may be the effect or the level left. In a few lines:
as §2

For experiment [13] the target is unchanged. The experiment can be described thus: Inverse agonist activity at mouse melanocortin receptor 5 expressed in HEK293 cells assessed as decrease in cAMP accumulation at 250 nM after 2 hrs by AlphaScreen assay relative to control. Also on record: scale not given: the % may be the effect or the level left. The method in brief:
as §2

The target is the same in experiment [14]. The experiment can be described thus: Inverse agonist activity at mouse melanocortin receptor 5 expressed in HEK293 cells assessed as decrease in cAMP accumulation at 60 nM after 2 hrs by AlphaScreen assay relative to control. Also on record: scale not given: the % may be the effect or the level left. In a few lines:
as §2

Experiment [15] has the same target. The experiment can be described thus: Inverse agonist activity at mouse melanocortin receptor 5 expressed in HEK293 cells assessed as decrease in cAMP accumulation at 700 nM after 2 hrs by AlphaScreen assay relative to control. Also on record: scale not given: the % may be the effect or the level left. In a few lines:
as §2

For a further experiment, the target named is Melanocortin receptor 5 (Mus musculus, UniProt P41149). Briefly: Agonist activity at mouse melanocortin receptor 5 expressed in HEK293 cells assessed as increase in cAMP accumulation after 2 hrs by AlphaScreen assay. The method in brief: as §3
For experiment [16], the target named is Melanocyte-stimulating hormone receptor (Mus musculus) (UniProt Q01727). The experiment can be described thus: Partial agonist activity at mouse melanocortin receptor 1 expressed in HEK293 cells assessed as increase in cAMP accumulation after 2 hrs by AlphaScreen assay relative to NDP. In a few lines:
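Mouse MC1R stably expressed in HEK293 cells, stimulated for 2 hr at room temperature in the dark. Peptide at 10−4 to 10−13 M in HBSS/HEPES buffer with 0.5 mM IBMX and 0.1% BSA, pH 7.4; forskolin 10−4 M. AlphaScreen cAMP detection after lysis and a further 2 hr. Signal normalized to maximal NDP-MSH response.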

For experiment [17], the target named is Melanocortin receptor 5 (Mus musculus) (UniProt P41149). The experiment can be described thus: Inverse agonist activity at mouse melanocortin receptor 5 expressed in HEK293 cells assessed as decrease in cAMP accumulation at 140 nM after 2 hrs by AlphaScreen assay relative to control. Also noted: scale not given: the % may be the effect or the level left. The method in brief: as §2

Non-standard residues stand in square brackets, D forms with d. Residues, ends and D or L forms follow the SMILES beside them.

Sequence of Melanocortin receptor 5 (Mus musculus) (P41149 whole entry): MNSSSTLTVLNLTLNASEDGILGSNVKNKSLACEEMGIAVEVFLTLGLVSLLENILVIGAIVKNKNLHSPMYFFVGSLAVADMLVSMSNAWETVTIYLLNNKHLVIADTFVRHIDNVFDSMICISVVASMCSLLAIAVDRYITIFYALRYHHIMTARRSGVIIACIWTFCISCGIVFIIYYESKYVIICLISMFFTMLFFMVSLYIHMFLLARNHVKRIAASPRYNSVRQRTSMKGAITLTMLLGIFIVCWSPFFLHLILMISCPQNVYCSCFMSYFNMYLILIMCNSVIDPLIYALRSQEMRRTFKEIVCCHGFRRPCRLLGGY
T1 sequence (P33033 whole entry): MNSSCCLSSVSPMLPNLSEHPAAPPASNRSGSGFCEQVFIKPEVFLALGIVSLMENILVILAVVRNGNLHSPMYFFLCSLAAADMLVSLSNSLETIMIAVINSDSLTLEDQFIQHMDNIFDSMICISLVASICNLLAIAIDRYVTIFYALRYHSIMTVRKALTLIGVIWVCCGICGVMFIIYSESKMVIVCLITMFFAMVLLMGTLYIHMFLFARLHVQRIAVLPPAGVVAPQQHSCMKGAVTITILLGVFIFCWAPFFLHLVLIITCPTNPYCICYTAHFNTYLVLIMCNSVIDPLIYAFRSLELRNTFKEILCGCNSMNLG
Sequence of Melanocyte-stimulating hormone receptor (Q01727 whole entry): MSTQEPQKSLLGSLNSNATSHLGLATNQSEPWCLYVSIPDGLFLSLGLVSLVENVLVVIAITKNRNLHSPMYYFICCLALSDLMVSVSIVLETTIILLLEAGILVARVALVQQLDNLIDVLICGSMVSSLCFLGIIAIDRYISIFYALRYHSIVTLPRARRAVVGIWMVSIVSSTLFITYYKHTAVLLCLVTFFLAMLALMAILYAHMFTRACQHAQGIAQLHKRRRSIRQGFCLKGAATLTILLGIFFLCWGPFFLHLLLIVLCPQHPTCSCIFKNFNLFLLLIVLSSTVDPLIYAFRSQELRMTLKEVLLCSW
Sequence of Melanocyte-stimulating hormone receptor (Mus musculus) (Q01727 whole entry, looked up): as the sequence (Q01727 whole entry) above
T2 sequence (P56450 whole entry): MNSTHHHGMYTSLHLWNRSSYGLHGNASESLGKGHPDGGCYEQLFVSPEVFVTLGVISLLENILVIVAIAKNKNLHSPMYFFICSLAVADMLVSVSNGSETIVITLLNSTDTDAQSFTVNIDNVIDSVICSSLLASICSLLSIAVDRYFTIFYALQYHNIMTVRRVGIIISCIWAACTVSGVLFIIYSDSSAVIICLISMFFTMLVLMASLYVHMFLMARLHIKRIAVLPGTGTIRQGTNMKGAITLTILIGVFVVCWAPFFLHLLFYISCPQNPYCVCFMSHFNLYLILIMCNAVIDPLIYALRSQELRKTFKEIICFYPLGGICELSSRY
Sequence of Melanocortin receptor 5 (P41149 whole entry): as the sequence (P41149 whole entry) above
Sequence of Melanocortin receptor 3 (Mus musculus) (P33033 whole entry): as the sequence (P33033 whole entry) above
Sequence of Melanocortin receptor 4 (Mus musculus) (P56450 whole entry): as the sequence (P56450 whole entry) above

Regarding `C[C@@H]1NC(=O)[C@H](Cc2c[nH]c3ccccc23)NC(=O)[C@H](Cc2ccccc2)NC(=O)[C@H](Cc2ccccc2)NC(=O)[C@H](CCCNC(=N)N)NC(=O)[C@@H]2CCCN2C(=O)[C@H]2CCCN2C(=O)[C@H](Cc2ccccc2)NC1=O` (cyclo(RFFWAF[dP]P)), the Kb is 2 µM at Melanocortin receptor 3 [1] and 0.155 µM at Melanocortin receptor 4 [2]. Besides, the Activity was 80% in experiment [3], 40% in experiment [4], 50% in [5] and 20% in experiment [6].

With `C[C@@H]1NC(=O)[C@H]([C@@H](C)O)NC(=O)[C@H](Cc2ccccc2)NC(=O)[C@H](Cc2ccccc2)NC(=O)[C@H](CCCNC(=N)N)NC(=O)[C@@H]2CCCN2C(=O)[C@H]2CCCN2C(=O)[C@H](Cc2ccccc2)NC1=O` (cyclo(RFFTAF[dP]P)), the Kb was 0.398 µM on Melanocortin receptor 3 [1] and 0.0174 µM on Melanocortin receptor 4 [2]. Further, the EC50 (in experiment [7]; at Melanocortin receptor 3 [8]; on Melanocortin receptor 4 [9]) was more than 100 µM in each case. In addition, the Activity in experiment [10] is 20%.

For the molecule `C[C@@H]1NC(=O)[C@H](CC(N)=O)NC(=O)[C@H](Cc2ccccc2)NC(=O)[C@H](Cc2ccccc2)NC(=O)[C@H](CCCNC(=N)N)NC(=O)[C@@H]2CCCN2C(=O)[C@H]2CCCN2C(=O)[C@H](Cc2ccccc2)NC1=O`, the Activity in [3] came out at 25%; in experiment [11], 10%.

With `CCC1NC(=O)[C@H](Cc2ccccc2)NC(=O)[C@H](Cc2ccccc2)NC(=O)[C@H](CCCNC(=N)N)NC(=O)[C@@H]2CCCN2C(=O)[C@H]2CCCN2C(=O)[C@H](Cc2ccccc2)NC(=O)[C@H](C)NC1=O` (stereo partly specified), the Kb at Melanocortin receptor 3 [1] was more than 3.16 µM. Further, the EC50 (in general, the concentration needed to bring the measured effect to its halfway point) on Melanocortin receptor 3 [8] was more than 100 µM. Also, the Activity in experiment [12] was determined as 20%.

Consider `C[C@@H]1NC(=O)[C@H](C)NC(=O)[C@H](Cc2ccccc2)NC(=O)[C@H](Cc2ccccc2)NC(=O)[C@H](CCCNC(=N)N)NC(=O)[C@@H]2CCCN2C(=O)[C@H]2CCCN2C(=O)[C@H](Cc2ccccc2)NC1=O`, for which the Kb at Melanocortin receptor 3 [1] was more than 3.16 µM; at Melanocortin receptor 4 [2], 0.0479 µM. Besides, the EC50 (in [7]; on Melanocortin receptor 3 [8]; on Melanocortin receptor 4 [9]) was more than 100 µM throughout. For the same molecule, in [13], the Activity was found to be 20%.

On to `C[C@@H]1NC(=O)[C@H](CN)NC(=O)[C@H](Cc2ccccc2)NC(=O)[C@H](Cc2ccccc2)NC(=O)[C@H](CCCNC(=N)N)NC(=O)[C@@H]2CCCN2C(=O)[C@H]2CCCN2C(=O)[C@H](Cc2ccccc2)NC1=O`, for which the Kb at Melanocortin receptor 3 [1] is 0.302 µM. Also, the EC50 at Melanocortin receptor 3 [8] is more than 100 µM. Besides, the Activity turned out to be 30% in [3] and 15% in experiment [14].

For the molecule `C[C@@H]1NC(=O)[C@H](CCC(=O)O)NC(=O)[C@H](Cc2ccccc2)NC(=O)[C@H](Cc2ccccc2)NC(=O)[C@H](CCCNC(=N)N)NC(=O)[C@@H]2CCCN2C(=O)[C@H]2CCCN2C(=O)[C@H](Cc2ccccc2)NC1=O`, the Kb on Melanocortin receptor 3 [1] is more than 3.16 µM; on Melanocortin receptor 4 [2], 0.1 µM. In addition, the EC50 in [7] is 20.5 µM; at Melanocortin receptor 3 [8], more than 100 µM; on Melanocortin receptor 4 [9], more than 100 µM. The Activity in experiment [15] is 10%.

For `N=C(N)NCCC[C@@H]1NC(=O)[C@@H]2CCCN2C(=O)[C@H]2CCCN2C(=O)[C@H](Cc2ccccc2)NC(=O)[C@H](Cc2c[nH]cn2)NC(=O)[C@H](CC(N)=O)NC(=O)[C@H](Cc2ccccc2)NC(=O)[C@H](Cc2ccccc2)NC1=O` (cyclo(RFFNHF[dP]P)), the results for the Kb on Melanocortin receptor 3 [1] and on Melanocortin receptor 4 [2] were more than 3.16 µM and 0.851 µM, respectively. The EC50 is 2.6 µM in experiment [7], more than 100 µM on Melanocortin receptor 3 [8], more than 100 µM at Melanocortin receptor 4 [9] and more than 100 µM at Melanocortin receptor 5. Besides, the Activity in experiment [16] was 40%.

Consider `C[C@@H]1NC(=O)[C@H](CO)NC(=O)[C@H](Cc2ccccc2)NC(=O)[C@H](Cc2ccccc2)NC(=O)[C@H](CCCNC(=N)N)NC(=O)[C@@H]2CCCN2C(=O)[C@H]2CCCN2C(=O)[C@H](Cc2ccccc2)NC1=O`, for which the Kb on Melanocortin receptor 3 [1] is 1.26 µM; at Melanocortin receptor 4 [2], 0.02 µM. For the same molecule, the EC50 (in [7]; at Melanocortin receptor 3 [8]; on Melanocortin receptor 4 [9]) was more than 100 µM throughout. For the same molecule, the Activity in [17] came to 25%.
